Experimental data pooled from the literature.
Target: Muscarinic acetylcholine receptor M1 (CHRM1, Homo sapiens, UniProt P11229)
Tested at: 10 µM
Sequence (P11229 1-460, as in one of the studies): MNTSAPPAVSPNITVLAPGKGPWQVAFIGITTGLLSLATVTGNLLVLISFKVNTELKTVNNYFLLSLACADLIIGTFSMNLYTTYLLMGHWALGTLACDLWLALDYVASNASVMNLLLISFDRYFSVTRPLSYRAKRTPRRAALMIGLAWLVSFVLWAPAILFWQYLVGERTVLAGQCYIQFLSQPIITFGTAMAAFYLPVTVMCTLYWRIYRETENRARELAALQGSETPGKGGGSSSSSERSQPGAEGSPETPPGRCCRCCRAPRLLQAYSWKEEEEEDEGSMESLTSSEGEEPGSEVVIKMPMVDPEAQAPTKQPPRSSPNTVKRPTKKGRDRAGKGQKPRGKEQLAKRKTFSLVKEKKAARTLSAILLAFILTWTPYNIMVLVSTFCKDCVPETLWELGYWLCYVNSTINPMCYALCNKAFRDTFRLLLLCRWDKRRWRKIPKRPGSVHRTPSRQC

`Oc1cccc(Nc2nc(-c3ccc(F)cc3F)cs2)c1` gave an inhibition of -66% (cell-free assay).
`N#Cc1cc(Cn2c(N3CCCC3)nc3ccccc32)ccc1F` has an inhibition of -15.5% (ligand displacement).
`O=C(c1ccc(Cl)cc1)N(Cc1ccccc1)C1CCCCC1` has an inhibition of -25.8% (cell-free assay).
With `CCCNc1nc2ccccc2n1Cc1ccc(Cl)cc1` the inhibition was -16.1% (ligand displacement).
`CCN(Cc1ccccc1C(F)(F)F)C(=O)C1CCN(S(=O)(=O)c2ccc3[nH]ncc3c2)CC1` gave an inhibition of 1% (ligand displacement, radioligand).
`O=C(Nc1ccc(S(=O)(=O)N2CCC(Cl)CC2)cc1)c1ccc([N+](=O)[O-])o1` gave an inhibition of 2% (ligand displacement, radioligand).
`CCN(CC)c1ccc(C2Nc3ccc(C(=O)c4ccccc4)cc3NC3=C2C(=O)CC(C)(C)C3)cc1` (centres unmarked) has an inhibition of -4% (ligand displacement, radioligand).
`O=C1N=C(N2CCCCN2)S/C1=C\c1ccc(F)cc1O` has an inhibition of under 10% (ligand displacement, radioligand).
